Experimental data collected from several papers.
Compare with care: the assays were run in different laboratories.
SLC6A4: Sodium-dependent serotonin transporter (SLC6A4, Homo sapiens, UniProt P31645)
DRD1: D(1A) dopamine receptor (DRD1, Homo sapiens, UniProt P21728)
rep papain-like protease: Replicase polyprotein 1ab, papain-like protease (rep, Porcine epidemic diarrhea virus, UniProt P0C6Y4)

Cc1cc(O)c(-c2ccc([C@@H](C)CN(C)C)cc2)c2c1[nH]c(=O)c1sccc12 has an inhibition of 15.6% (Mitogen-activated protein kinase kinase kinase 6 (MAP3K6, Homo sapiens, UniProt O95382); enzyme activity; inhibitor; 0.1 µM).
Cc1cc(F)cc2c(CCC(=O)N[C@@H]3C(=O)NC[C@H]3O)c(-c3ccc(F)cc3)[nH]c12 gave an inhibition of 8% (SLC6A4; cell-free assay; 10 µM).
N#C[C@@]12C[C@@H]1[C@@H](n1cnc3c(Nc4ccccc4)nc(I)nc31)[C@H](O)[C@@H]2O gave an inhibition of 3% (SLC6A4; ligand displacement; radioligand; 10 µM).
With CC(C)C(C(=O)NCc1cc(O)c(O)c(Br)c1)c1ccc(Cl)cc1 (stereo not drawn) the inhibition was 41.9% (Replicase polyprotein 1ab, main protease (rep, Porcine epidemic diarrhea virus, UniProt P0C6Y4); enzyme activity; inhibitor; FRET; 10 µM).
CCN1/C(=C/C(C)=O)Sc2ccc(F)cc21 has an inhibition of 7.04% (DRD1; ligand displacement; radioligand; 10 µM).
The inhibition of Cc1ccccc1C(=O)NCc1cc(O)c(O)c(Br)c1 is reported as 115% (rep papain-like protease; enzyme activity; inhibitor; FRET; 10 µM).
CCOC(=O)[C@@]12C[C@@H]1[C@@H](n1ccc3c(NCCCCCCCc4ccccc4)nc(C#Cc4ccccc4)nc31)[C@H](O)[C@@H]2O has an inhibition of 32% (SLC6A4; ligand displacement; radioligand; 10 µM).
C#Cc1cc(-c2cc(Nc3nc(N[C@@H](C)c4ccc(F)cn4)ncc3Cl)n[nH]2)ccc1C=O has an inhibition of 63% (Rhodopsin kinase GRK7 (GRK7, Homo sapiens, UniProt Q8WTQ7); enzyme activity; inhibitor; 0.2 µM).
The inhibition of CCOC(=O)[C@@]12C[C@@H]1[C@@H](n1cnc3c(NC4CC4)nc(C#Cc4ccc(Cl)s4)nc31)[C@H](O)[C@@H]2O is reported as 15% (SLC6A4; ligand displacement; radioligand; 10 µM).
The inhibition of COc1cc(CNC(=O)c2cc3ccccc3n2C)cc(Br)c1OC is reported as 13% (rep papain-like protease; enzyme activity; inhibitor; FRET; 10 µM).
With N#C[C@@]12C[C@@H]1[C@@H](n1cnc3c(Nc4ccccc4)nc(C#Cc4ccc(Cl)s4)nc31)[C@H](O)[C@@H]2O the inhibition was 12% (SLC6A4; ligand displacement; radioligand; 10 µM).
With O=C(NCc1cc(O)c(O)c(Br)c1)c1ccc2ccccc2n1 the inhibition was 45.5% (rep papain-like protease; enzyme activity; inhibitor; FRET; 10 µM).
The inhibition of NC/C(=C\F)COc1cccc(Cn2c(=S)[nH]c(=O)c3[nH]cnc32)c1 is reported as under 50% (DRD1; ligand displacement; radioligand; 10 µM).
For N#CC[C@@]12C[C@@H]1[C@@H](n1cnc3c(NCCCCCc4ccccc4)nc(I)nc31)[C@H](O)[C@@H]2O, the inhibition was 3% (SLC6A4; ligand displacement; radioligand; 10 µM).
With COc1cc(CNC(=O)c2cccc(OC(C)=O)c2C)cc(Br)c1OC the inhibition was 14.1% (rep papain-like protease; enzyme activity; inhibitor; FRET; 10 µM).
